Measurements from ChEMBL document CHEMBL5252671, “Design, synthesis and evaluation of the anti-breast cancer activity of 1,3-oxazolo[4,5-d]pyrimidine and 1,3-oxazolo[5,4-d]pyrimidine derivatives” (2023).

How the values were obtained:
Format in all cases: functional
BT-549 [1] = assay: Antiproliferative activity against human BT-549 cells assessed as inhibition of cell growth at 1 X 10^-5 M measured for 48 hrs by sulforhodamine B assay relative to control; conditions: BT-549, 48 h, dose 1 10^-5M
Summary of the method: (§1)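 NCI one-dose screen. Cells were seeded at 5000-40000/well in RPMI 1640 with 5% FBS and 2 mM L-glutamine and preincubated 24 h at 37 °C in 5% CO2. Compound was added at 10⁻⁵ M for 48 h. Cells were then fixed with 10% TCA, stained with sulforhodamine B, washed with 1% acetic acid, solubilized in 10 mM Tris and read as OD at 510 nm.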

T47D [2] = assay: Anticancer activity against human T47D cells measured at 48 hrs; conditions: for CC50: read-out: LC50 (the source's name)
Summary of the method: (§2)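 NCI DTP five-dose screen on the breast subpanel: compound at 0.01, 0.1, 1, 10 and 100 μM for 48 h. Cell density read by sulforhodamine B (protein content). GI50, TGI and LC50 were derived from the T, T0 and C optical densities using the NCI formulas.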

MDA-MB-231 [3] = assay: Antiproliferative activity against human MDA-MB-231 cells assessed as inhibition of cell growth at 1 X 10^-5 M measured for 48 hrs by sulforhodamine B assay relative to control; conditions: MDA-MB-231, 48 h, dose 1 10^-5M; summary of the method: as §1
MCF7 [4] = assay: Anticancer activity against human MCF7 cells measured at 48 hrs; summary of the method: as §2
Hs-578T [5] = assay: Antiproliferative activity against human Hs-578T cells assessed as inhibition of cell growth at 1 X 10^-5 M measured for 48 hrs by sulforhodamine B assay relative to control; conditions: dose 1 10^-5M; summary of the method: as §1
T47D [6] = assay: Antiproliferative activity against human T47D cells assessed as inhibition of cell growth at 1 X 10^-5 M measured for 48 hrs by sulforhodamine B assay relative to control; conditions: dose 1 10^-5M; summary of the method: as §1
MDA-MB-468 [7] = assay: Anticancer activity against human MDA-MB-468 cells measured at 48 hrs; summary of the method: as §2
MDA-MB-231 [8] = assay: Anticancer activity against human MDA-MB-231 cells measured at 48 hrs; summary of the method: as §2
MDA-MB-468 [9] = assay: Antiproliferative activity against human MDA-MB-468 cells assessed as inhibition of cell growth at 1 X 10^-5 M measured for 48 hrs by sulforhodamine B assay relative to control; conditions: MDA-MB-468, 48 h, dose 1 10^-5M; summary of the method: as §1
MCF7 [10] = assay: Antiproliferative activity against human MCF7 cells assessed as inhibition of cell growth at 1 X 10^-5 M measured for 48 hrs by sulforhodamine B assay relative to control; conditions: MCF7, 48 h, dose 1 10^-5M; summary of the method: as §1
BT-549 [11] = assay: Anticancer activity against human BT-549 cells measured at 48 hrs; summary of the method: as §2
Hs-578T [12] = assay: Anticancer activity against human Hs-578T cells measured at 48 hrs; summary of the method: as §2

Row | Structure (SMILES) | inhibition at 10 µM (BT-549 [1]) [%] | GI50 (T47D [2]) [µM] | TGI (T47D [2]) [µM] | inhibition at 10 µM (MDA-MB-231 [3]) [%] | GI50 (MCF7 [4]) [µM] | LC50 (concentration giving 50% net cell kill) (MCF7 [4]) [µM] | TGI (MCF7 [4]) [µM] | inhibition at 10 µM (Hs-578T [5]) [%] | inhibition at 10 µM (T47D [6]) [%] | GI50 (MDA-MB-468 [7]) [µM] | TGI (MDA-MB-468 [7]) [µM] | GI50 (MDA-MB-231 [8]) [µM] | LC50 (concentration killing 50% of starting cells) (MDA-MB-231 [8]) [µM] | TGI (MDA-MB-231 [8]) [µM] | inhibition at 10 µM (MDA-MB-468 [9]) [%] | inhibition at 10 µM (MCF7 [10]) [%] | GI50 (BT-549 [11]) [µM] | TGI (BT-549 [11]) [µM] | GI50 (Hs-578T [12]) [µM] | TGI (Hs-578T [12]) [µM] | also measured
1 | Cc1ccc(-c2nc(N3CCCNCC3)c3oc(-c4ccc(C)cc4)nc3n2)cc1 | 10 | 1.94 | 4.17 | 179 | 1.85 | 8.14 | 3.88 | 0 | 146 | 1.96 | 4.39 | 1.69 | 5.73 | 3.11 | 95 | 165 | 16.3 | 35 | 12.6 | 31.9 | CC50 (T47D [2]): 8.96 µM; LC50 (concentration giving 50% net cell kill) (BT-549 [11]): 75.2 µM; LC50 (50% lethal concentration) (Hs-578T [12]): 80.9 µM
2 | Cc1ccc(-c2nc3nc(-c4ccccc4)nc(N4CCCNCC4)c3o2)cc1 | 72 | 1.72 | 3.5 | 187 | 1.48 | 8.29 | 3.5 | 118 | 145 | 1.59 | 3.35 | 1.81 | 6.1 | 3.32 | 168 | 178 | 1.63 | 3.19 | 1.83 | 4.02 | CC50 (T47D [2]): 7.1 µM; LC50 (concentration giving 50% net cell kill) (MDA-MB-468 [7]): 7.04 µM; LC50 (concentration giving 50% net cell kill) (BT-549 [11]): 6.25 µM; LC50 (50% lethal concentration) (Hs-578T [12]): 8.85 µM
3 | Cc1ccc(-c2nc3nc(-c4ccc(Br)cc4)nc(N4CCCNCC4)c3o2)cc1 | 1 | 3.06 | 13.9 | 157 | 1.78 | 6.91 | 3.51 | 130 | 108 | 3.98 | 15.9 | 1.93 | 8.5 | 4.05 | 165 | 176 | 16 | 34.6 | 17.2 | 37.1 | CC50 (T47D [2]): 65.5 µM; LC50 (concentration giving 50% net cell kill) (MDA-MB-468 [7]): 52.5 µM; LC50 (concentration giving 50% net cell kill) (BT-549 [11]): 75 µM; LC50 (50% lethal concentration) (Hs-578T [12]): 80.2 µM
4 | Cc1ccc(-c2nc(N3CCNCC3)c3oc(-c4ccc(C)cc4)nc3n2)cc1 | 17 | 11.4 | 37.4 | 172 | 1.72 | 7.86 | 3.68 | 1 | 63 | 2.13 | 4.77 | 1.74 | 6.81 | 3.44 | 133 | 173 | 1.71 | 3.32 | 2.27 | 5.83 | CC50 (T47D [2]): > 100 µM; LC50 (concentration giving 50% net cell kill) (MDA-MB-468 [7]): 13.5 µM; LC50 (concentration giving 50% net cell kill) (BT-549 [11]): 6.48 µM; LC50 (50% lethal concentration) (Hs-578T [12]): > 100 µM
5 | Cc1ccc(-c2nc3nc(-c4ccccc4)nc(N4CCNCC4)c3o2)cc1 | 172 | 0.35 | 1.51 | 179 | 0.33 | 5.74 | 1.45 | 151 | 168 | 0.29 | 1.18 | 0.26 | 2.61 | 0.67 | 187 | 166 | 1.72 | 3.2 | 2.02 | 4.22 | CC50 (T47D [2]): 6.33 µM; LC50 (concentration giving 50% net cell kill) (MDA-MB-468 [7]): 4.84 µM; LC50 (concentration giving 50% net cell kill) (BT-549 [11]): 5.99 µM
6 | Cc1ccc(-c2nc(N3CCCNCC3)c3oc(-c4ccccc4)nc3n2)cc1 | 19 | 2.02 | 4 | 192 | 1.59 | 7.45 | 3.44 | 130 | 167 | 1.55 | 3.24 | 1.77 | 6.06 | 3.27 | 176 | 175 | 1.62 | 3.14 | 1.94 | 4.22 | CC50 (T47D [2]): 7.94 µM; LC50 (concentration giving 50% net cell kill) (MDA-MB-468 [7]): 6.75 µM; LC50 (50% lethal concentration) (Hs-578T [12]): 9.21 µM
7 | c1ccc(-c2nc(N3CCNCC3)c3nc(-c4ccccc4)oc3n2)cc1 | 3 | 1.94 | 4.19 | 181 | 1.7 | 7.54 | 3.58 | 11 | 157 | 1.93 | 3.66 | 1.67 | 6.13 | 3.2 | 137 | 169 | 1.67 | 3.24 | 1.87 | 4.11 | LC50 (concentration giving 50% net cell kill) (MDA-MB-468 [7]): 6.94 µM; LC50 (concentration giving 50% net cell kill) (BT-549 [11]): 6.27 µM; LC50 (50% lethal concentration) (Hs-578T [12]): 9.05 µM
8 | c1ccc(-c2nc(N3CCCNCC3)c3nc(-c4ccccc4)oc3n2)cc1 | 5 | 1.78 | 3.64 | 103 | 1.67 | 6.67 | 3.34 | 16 | 53 | 1.72 | 3.37 | 1.72 | 5.99 | 3.21 | 153 | 167 | 1.78 | 3.29 | 1.86 | 3.94 | CC50 (T47D [2]): 7.42 µM; LC50 (concentration giving 50% net cell kill) (MDA-MB-468 [7]): 6.57 µM; LC50 (50% lethal concentration) (Hs-578T [12]): 8.34 µM
9 | Cc1ccc(-c2nc3nc(-c4ccc(F)cc4)nc(N4CCNCC4)c3o2)cc1 | 1 | 2.3 | 6.92 | 129 | 1.66 | 7.4 | 3.51 | 106 | 127 | 1.74 | 3.38 | 1.86 | 7.09 | 3.63 | 46 | 174 | 13.6 | 30.1 | 2.06 | 5.12 | CC50 (T47D [2]): > 100 µM; LC50 (concentration giving 50% net cell kill) (MDA-MB-468 [7]): 6.56 µM; LC50 (concentration giving 50% net cell kill) (BT-549 [11]): 66.8 µM; LC50 (50% lethal concentration) (Hs-578T [12]): 37 µM
10 | c1ccc(-c2nc(N3CCCNCC3)c3oc(-c4ccccc4)nc3n2)cc1 | 126 | 1.69 | 3.48 | 180 | 1.41 | 5.69 | 2.83 | 131 | 123 | 1.48 | 2.87 | 1.56 | 5.65 | 2.97 | 171 | 132 | 1.73 | 3.18 | 1.86 | 4.13 | CC50 (T47D [2]): 7.15 µM; LC50 (concentration giving 50% net cell kill) (MDA-MB-468 [7]): 5.54 µM; LC50 (concentration giving 50% net cell kill) (BT-549 [11]): 5.86 µM; LC50 (50% lethal concentration) (Hs-578T [12]): 9.16 µM
11 | Cc1ccc(-c2nc(N3CCNCC3)c3oc(-c4ccccc4)nc3n2)cc1 | 15 | 1.81 | 3.83 | 179 | 1.85 | 7.6 | 3.75 | 72 | 158 | 1.81 | 3.8 | 1.62 | 5.77 | 3.06 | 131 | 175 | 13.8 | 31.6 | 2.53 | 7.69 | CC50 (T47D [2]): 8.07 µM; LC50 (concentration giving 50% net cell kill) (MDA-MB-468 [7]): 7.98 µM; LC50 (concentration giving 50% net cell kill) (BT-549 [11]): 72.7 µM; LC50 (50% lethal concentration) (Hs-578T [12]): > 100 µM
